Assay results as given in ChEMBL document CHEMBL3232847, “Discovery of 6-phenylpyrimido[4,5-b][1,4]oxazines as potent and selective acyl CoA:diacylglycerol acyltransferase 1 (DGAT1) inhibitors with in vivo efficacy in rodents” (J Med Chem, 2014).

How the values were obtained:
[1] = Oral Bioavailability in CD1 mouse at 0.3 mg/kg; format: ADME, organism-based; details: in vivo
[2] = Clearance in Sprague-Dawley rat at 0.7 mg/kg, iv; format: ADME, organism-based; design: dose 0.7 mg/kg, route intravenous; details: in vivo
[3] = AUC in CD1 mouse at 0.3 mg/kg, po; format: ADME, organism-based; design: dose 0.3 mg/kg, route oral; details: plasma
Cytochrome P450 1A2 = molecular target: T1, Cytochrome P450 1A2 (Homo sapiens, UniProt P05177); test: Inhibition of CYP1A2 (unknown origin) at 10 uM; format: ADME
T1 sequence (P05177 whole entry): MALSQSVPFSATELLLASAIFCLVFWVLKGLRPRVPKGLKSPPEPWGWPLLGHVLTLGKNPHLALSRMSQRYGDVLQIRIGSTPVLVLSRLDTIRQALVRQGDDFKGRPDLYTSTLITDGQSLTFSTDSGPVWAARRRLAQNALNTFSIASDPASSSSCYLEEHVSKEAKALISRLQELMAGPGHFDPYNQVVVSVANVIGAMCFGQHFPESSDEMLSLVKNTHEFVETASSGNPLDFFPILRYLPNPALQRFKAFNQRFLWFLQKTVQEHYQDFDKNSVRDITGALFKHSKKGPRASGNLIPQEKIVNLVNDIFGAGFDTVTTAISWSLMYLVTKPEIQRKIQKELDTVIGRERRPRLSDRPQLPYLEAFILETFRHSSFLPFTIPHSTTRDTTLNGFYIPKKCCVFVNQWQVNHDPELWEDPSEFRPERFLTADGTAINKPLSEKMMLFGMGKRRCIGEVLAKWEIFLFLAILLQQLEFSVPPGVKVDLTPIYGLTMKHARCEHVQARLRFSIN

Cytochrome P450 2D6 = Cytochrome P450 2D6 (Homo sapiens, UniProt P10635); test: Inhibition of CYP2D6 (unknown origin) at 10 uM; format: ADME
Cytochrome P450 2C9 = Cytochrome P450 2C9 (Homo sapiens, UniProt P11712); test: Inhibition of CYP2C9 (unknown origin) at 10 uM; format: ADME
Cytochrome P450 3A4 = Cytochrome P450 3A4 (Homo sapiens, UniProt P08684); test: Inhibition of CYP3A4 (unknown origin) at 10 uM; format: ADME
Mus musculus [4] = test: Reduction in plasma triglyceride level in po dosed C57BL/6J mouse compound treated 30 mins prior to olive oil administration measured 3 hrs post olive oil administration relative to vehicle-treated control; format: functional, organism-based
How it was run: (§1)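 Animals received vehicle or compound by oral gavage, then olive oil (5 mL/kg) by oral gavage 30 min later. Plasma triglycerides were measured before dosing and 3 h after the oil. The read-out was the change in TG from pre-dose, compared with vehicle-treated animals.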

Mus musculus [5] = test: Reduction in plasma triglyceride level in C57BL/6J mouse at 0.1 mg/kg, po treated 30 mins prior to olive oil administration measured 3 hrs post olive oil administration relative to vehicle-treated control; format: functional; design: scale not given: the % may be the effect or the level left; how it was run: as §1
[6] = AUC in C57BL/6J mouse at 0.3 mg/kg, po; format: ADME, organism-based; design: dose 0.3 mg/kg, route oral; details: plasma
[7] = molecular target: Voltage-gated inwardly rectifying potassium channel KCNH2 (Homo sapiens, UniProt Q12809); test: Inhibition of human ERG up to 5 uM by patch clamp assay
[8] = Volume of distribution at steady state in beagle dog at 0.2 mg/kg, iv; format: ADME, organism-based, Canis lupus familiaris; design: dose 0.2 mg/kg, route intravenous; details: in vivo, read-out: Vdss
[9] = AUC in beagle dog at 2 mg/kg, po; format: ADME, organism-based, Canis lupus familiaris; design: dose 2 mg/kg, route oral; details: plasma
[10] = Clearance in cynomolgus monkey at 0.5 mg/kg, iv; format: ADME, organism-based, Macaca fascicularis; design: dose 0.5 mg/kg, route intravenous; details: in vivo
[11] = Half life in cynomolgus monkey at 0.5 mg/kg, iv; format: ADME, organism-based, Macaca fascicularis; design: dose 0.5 mg/kg, route intravenous; details: in vivo
Rattus norvegicus [12] = test: Toxicity in Sprague-Dawley rat assessed as change in clinical parameters at 10 mg/kg, po qd by 14-day multiple-dose toxicity study; format: organism-based; design: dose 10 mg/kg, route oral; details: in vivo
How it was run: (§2)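 Sprague−Dawley rats were dosed po once daily for 14 days. Clinical and histopathological findings were assessed, and plasma AUC was recorded for each dose.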

Rattus norvegicus [13] = test: Toxicity in Sprague-Dawley rat assessed as sebaceous gland atrophy at 30 to 100 mg/kg, po qd by 14-day multiple-dose toxicity study; format: organism-based; design: dose 30-100 mg/kg, route oral; details: in vivo; how it was run: as §2
[14] = AUC in Sprague-Dawley rat at 30 mg/kg, po qd; format: ADME, organism-based; design: dose 30 mg/kg, route oral; details: plasma
How it was run: (§3)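 Sprague-Dawley rats dosed orally once daily for 14 days in a multiple-dose toxicity study at 10, 30 or 100 mg/kg. Plasma exposure was reported as AUC, and clinical and histopathological findings were recorded.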

[15] = AUC in Sprague-Dawley rat at 100 mg/kg, po qd; format: ADME, organism-based; design: dose 100 mg/kg, route oral; details: plasma; how it was run: as §3
Cynomolgus monkey [16] = test: Toxicity in cynomolgus monkey assessed as elevation of ALT level at 10 to 30 mg/kg/day, po qd by 21-day multiple-dose toxicity study relative to control; format: organism-based, Macaca fascicularis; design: route oral; details: in vivo
How it was run: (§4)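 Cynomolgus monkeys were dosed po once daily at 10 and 30 mg/kg for 21 days. ALT and AST levels, QTc intervals, and clinical and histopathological findings were assessed, and plasma AUC was recorded for each dose.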

Cynomolgus monkey [17] = test: Toxicity in cynomolgus monkey assessed as elevation of change in histopathological parameters at 10 to 30 mg/kg/day, po qd by 21-day multiple-dose toxicity study relative to control; format: organism-based, Macaca fascicularis; design: route oral; details: in vivo; how it was run: as §4
[18] = Clearance in CD1 mouse at 0.5 mg/kg, iv; format: ADME, organism-based; design: dose 0.5 mg/kg, route intravenous; details: in vivo
[19] = Volume of distribution at steady state in CD1 mouse at 0.5 mg/kg, iv; format: ADME, organism-based; design: dose 0.5 mg/kg, route intravenous; details: in vivo, read-out: Vdss
[20] = Half life in CD1 mouse at 0.5 mg/kg, iv; format: ADME, organism-based; design: dose 0.5 mg/kg, route intravenous; details: in vivo
[21] = Volume of distribution at steady state in Sprague-Dawley rat at 1 mg/kg, iv; format: ADME, organism-based; design: dose 1 mg/kg, route intravenous; details: in vivo, read-out: Vdss
[22] = Half life in Sprague-Dawley rat at 1 mg/kg, iv; format: ADME, organism-based; design: dose 1 mg/kg, route intravenous; details: in vivo
[23] = Volume of distribution at steady state in beagle dog at 0.5 mg/kg, iv; format: ADME, organism-based, Canis lupus familiaris; design: dose 0.5 mg/kg, route intravenous; details: in vivo, read-out: Vdss
[24] = Oral bioavailability in beagle dog at 5 mg/kg; format: ADME, organism-based, Canis lupus familiaris; details: in vivo
Mus musculus [25] = test: Reduction in plasma triglyceride level in C57BL/6J mouse at 0.3 mg/kg, po treated 30 mins prior to olive oil administration measured 3 hrs post olive oil administration relative to vehicle-treated control; format: functional; design: scale not given: the % may be the effect or the level left; how it was run: as §1
Rattus norvegicus [26] = test: Toxicity in Sprague-Dawley rat assessed as change in histopathological parameters at 30 mg/kg, po by 14-day multiple-dose toxicity study; format: organism-based; design: dose 30 mg/kg, route oral; details: in vivo; how it was run: as §2
[27] = AUC in Sprague-Dawley rat at 30 mg/kg, po; format: ADME, organism-based; design: dose 30 mg/kg, route oral; details: plasma
[28] = AUC in Sprague-Dawley rat at 100 mg/kg, po; format: ADME, organism-based; design: dose 100 mg/kg, route oral; details: plasma
[29] = Drug metabolism in Sprague-Dawley rat liver S9 fraction assessed as 2-hydroxy compound formation by MS/MS analysis; format: ADME, subcellular
[30] = Drug metabolism in cynomolgus monkey liver S9 fraction assessed as 2-hydroxy compound formation by MS/MS analysis; format: ADME, subcellular, Macaca fascicularis
[31] = Clearance in Sprague-Dawley rat at 1 mg/kg, iv; format: ADME, organism-based; design: dose 1 mg/kg, route intravenous; details: in vivo

Sequence of Cytochrome P450 3A4 (P08684 whole entry): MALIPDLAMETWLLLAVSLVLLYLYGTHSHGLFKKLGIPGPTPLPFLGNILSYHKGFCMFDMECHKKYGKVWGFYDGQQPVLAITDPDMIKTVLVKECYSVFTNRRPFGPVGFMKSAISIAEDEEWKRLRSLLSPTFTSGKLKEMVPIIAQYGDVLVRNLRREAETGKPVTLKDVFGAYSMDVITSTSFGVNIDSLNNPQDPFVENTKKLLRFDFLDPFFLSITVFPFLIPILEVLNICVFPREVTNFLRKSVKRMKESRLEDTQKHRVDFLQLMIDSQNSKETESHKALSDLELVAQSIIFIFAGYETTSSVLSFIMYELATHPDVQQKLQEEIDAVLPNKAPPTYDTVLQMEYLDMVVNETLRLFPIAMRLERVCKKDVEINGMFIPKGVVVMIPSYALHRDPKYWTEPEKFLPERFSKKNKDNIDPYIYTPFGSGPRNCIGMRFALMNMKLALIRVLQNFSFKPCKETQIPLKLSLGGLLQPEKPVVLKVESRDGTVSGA
Sequence of Cytochrome P450 2D6 (P10635 whole entry): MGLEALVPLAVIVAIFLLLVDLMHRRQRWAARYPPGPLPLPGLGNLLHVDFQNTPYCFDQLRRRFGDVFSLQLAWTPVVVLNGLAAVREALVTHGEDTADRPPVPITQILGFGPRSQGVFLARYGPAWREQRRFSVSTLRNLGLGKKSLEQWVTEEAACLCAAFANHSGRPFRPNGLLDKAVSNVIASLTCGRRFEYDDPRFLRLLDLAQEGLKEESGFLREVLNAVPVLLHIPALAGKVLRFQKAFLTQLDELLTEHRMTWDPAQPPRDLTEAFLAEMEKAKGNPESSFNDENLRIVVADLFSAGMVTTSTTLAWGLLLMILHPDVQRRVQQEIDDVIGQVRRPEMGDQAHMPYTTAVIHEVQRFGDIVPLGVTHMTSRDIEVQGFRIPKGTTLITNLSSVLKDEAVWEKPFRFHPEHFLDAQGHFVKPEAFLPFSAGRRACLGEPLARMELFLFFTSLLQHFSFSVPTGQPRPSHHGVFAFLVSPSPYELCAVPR
Sequence of Cytochrome P450 2C9 (P11712 whole entry): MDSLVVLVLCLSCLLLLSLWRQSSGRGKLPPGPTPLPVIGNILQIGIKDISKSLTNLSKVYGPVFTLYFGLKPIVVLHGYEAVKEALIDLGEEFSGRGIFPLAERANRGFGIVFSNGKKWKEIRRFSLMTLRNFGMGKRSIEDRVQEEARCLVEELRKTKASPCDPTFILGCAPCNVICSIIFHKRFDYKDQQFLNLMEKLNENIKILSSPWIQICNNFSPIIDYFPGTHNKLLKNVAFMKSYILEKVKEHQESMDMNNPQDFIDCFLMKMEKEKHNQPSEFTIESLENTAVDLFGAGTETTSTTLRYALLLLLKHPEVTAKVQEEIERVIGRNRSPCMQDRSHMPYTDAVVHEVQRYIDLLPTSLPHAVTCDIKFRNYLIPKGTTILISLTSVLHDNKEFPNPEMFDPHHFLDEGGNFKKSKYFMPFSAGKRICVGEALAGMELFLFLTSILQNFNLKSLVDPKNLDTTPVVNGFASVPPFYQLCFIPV
Sequence of Voltage-gated inwardly rectifying potassium channel KCNH2 (Q12809 whole entry): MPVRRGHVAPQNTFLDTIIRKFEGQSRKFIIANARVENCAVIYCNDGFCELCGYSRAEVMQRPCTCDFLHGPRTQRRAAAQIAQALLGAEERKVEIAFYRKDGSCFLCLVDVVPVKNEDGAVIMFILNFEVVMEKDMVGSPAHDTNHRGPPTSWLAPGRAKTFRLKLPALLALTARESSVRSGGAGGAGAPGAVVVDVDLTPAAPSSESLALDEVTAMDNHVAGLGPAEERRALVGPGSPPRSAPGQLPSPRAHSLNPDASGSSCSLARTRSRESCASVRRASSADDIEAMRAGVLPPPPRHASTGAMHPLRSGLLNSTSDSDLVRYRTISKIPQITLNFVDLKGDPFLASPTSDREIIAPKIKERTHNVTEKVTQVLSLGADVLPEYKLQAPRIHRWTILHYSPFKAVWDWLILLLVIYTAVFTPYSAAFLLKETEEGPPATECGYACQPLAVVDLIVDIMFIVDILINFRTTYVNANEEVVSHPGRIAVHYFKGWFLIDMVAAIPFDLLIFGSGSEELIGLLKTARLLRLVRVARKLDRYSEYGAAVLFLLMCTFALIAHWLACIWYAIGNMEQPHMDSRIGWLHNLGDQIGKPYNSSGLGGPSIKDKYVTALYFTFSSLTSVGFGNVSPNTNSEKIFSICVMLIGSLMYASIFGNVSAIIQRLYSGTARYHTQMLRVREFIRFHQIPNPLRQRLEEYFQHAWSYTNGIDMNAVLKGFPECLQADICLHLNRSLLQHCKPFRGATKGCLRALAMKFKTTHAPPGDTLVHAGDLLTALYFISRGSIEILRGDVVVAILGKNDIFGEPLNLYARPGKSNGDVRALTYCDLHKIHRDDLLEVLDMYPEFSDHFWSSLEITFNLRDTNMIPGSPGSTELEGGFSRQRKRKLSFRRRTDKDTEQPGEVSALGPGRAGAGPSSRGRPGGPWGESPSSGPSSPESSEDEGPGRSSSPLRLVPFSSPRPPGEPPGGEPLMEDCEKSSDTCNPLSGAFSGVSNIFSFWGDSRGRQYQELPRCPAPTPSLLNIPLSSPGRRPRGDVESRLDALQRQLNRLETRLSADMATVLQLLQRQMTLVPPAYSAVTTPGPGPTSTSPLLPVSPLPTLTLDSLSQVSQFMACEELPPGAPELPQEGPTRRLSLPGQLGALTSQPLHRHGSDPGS

## CC1(C)Oc2nc(C(F)(F)F)nc(N)c2N=C1c1ccc2c(c1)CC[C@]21CC[C@@H](CC(=O)O)CC1
[1]
  bioavailability: 77%
[2]
  clearance: 3.5 mL/min/kg
[3]
  AUC: 341 ng·h/mL
Cytochrome P450 1A2
  inhibition (INH): Not Active
Cytochrome P450 2D6
  inhibition (INH): Not Active
Cytochrome P450 2C9
  inhibition (INH): Not Active
Cytochrome P450 3A4
  inhibition (INH): Not Active
Mus musculus [4]
  Activity: Dose-dependent effect
Mus musculus [5]
  Activity: 99.7%
[6]
  AUC: 0.65 µM·h
[7]
  inhibition (INH): Not Active
[8]
  Vd: 0.21 L/kg
[9]
  AUC: 3180 ng·h/mL
[10]
  clearance: 0.333 mL/min/kg
[11]
  half-life: 15.4 h
Rattus norvegicus [12]
  Activity: Non-toxic
Rattus norvegicus [13]
  Activity: Toxic
[14]
  AUC: 78 µM·h
[15]
  AUC: 677 µM·h
Cynomolgus monkey [16]
  Activity: Non-toxic
Cynomolgus monkey [17]
  Activity: Non-toxic
[18]
  clearance: 7.5 mL/min/kg
[19]
  Vd: 2.8 L/kg
[20]
  half-life: 4.4 h

## CC1(C)Oc2ncnc(N)c2N=C1c1ccc([C@H]2CC[C@H](CC(=O)O)CC2)cc1
[21]
  Vd: 1.65 L/kg
[22]
  half-life: 1.7 h
[23]
  Vd: 1.9 L/kg
[24]
  bioavailability: 64%
Mus musculus [25]
  Activity: 93%
Cytochrome P450 1A2
  inhibition (INH): Not Active
Cytochrome P450 2D6
  inhibition (INH): Not Active
Cytochrome P450 2C9
  inhibition (INH): Not Active
Cytochrome P450 3A4
  inhibition (INH): Not Active
Rattus norvegicus [26]
  Activity: Non-toxic
[27]
  AUC: 913 µM·h
[28]
  AUC: 3750 µM·h
[29]
  Drug metabolism: metabolite_detected
[30]
  Drug metabolism: metabolite_detected
[6]
  AUC: 2.6 µM·h
[18]
  clearance: 1.83 mL/min/kg
[19]
  Vd: 0.79 L/kg
[20]
  half-life: 4.7 h
[31]
  clearance: 9.17 mL/min/kg
